Results published in ChEMBL document CHEMBL2176948 (J Med Chem, 2012).
Calls of active or inactive are those of the source. No cut-off for these calls is given here.

Legend:
HT-29 [1] = experiment: Cytotoxicity against human HT-29 cells after 96 hrs by MTT assay; type: functional, cell-based; settings: HT-29, 96 h
How it was run: (§1)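 Cells were grown in RPMI 1640 with 1 mM sodium pyruvate, 2 mM L-glutamine and 10% FBS. They were seeded at 1 × 10⁴ cells/mL and left overnight at 37 °C in 5% CO₂. Medium was then replaced with a broad concentration range of compound diluted from DMSO (final DMSO ≤0.1%). After 96 h exposure, growth was read by MTT.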

MDA-MB-231 = experiment: Cytotoxicity against human MDA-MB-231 cells after 96 hrs by MTT assay; type: functional, cell-based; settings: MDA-MB-231, 96 h; how it was run: as §1
DLD-1 [2] = experiment: Cytotoxicity against human DLD1 cells after 96 hrs by MTT assay; type: functional, cell-based; settings: DLD-1, 96 h; how it was run: as §1
[3] = test system: A2780 (human ovarian carcinoma); experiment: Cytotoxicity against human A2780 cells after 96 hrs by MTT assay; settings: A2780, 96 h
[4] = Cytotoxicity against human A2780AD cells expressing p-gp after 96 hrs by MTT assay; type: functional, cell-based; settings: A2780 ADR
How it was run: (§2)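 Cells were seeded at 1 × 10⁴ cells/mL in 96-well format and incubated overnight at 37 °C in 5% CO₂. Medium was replaced with serial compound dilutions from DMSO stocks in complete medium (final DMSO ≤0.1%). Chemosensitivity was read by MTT after 96 h.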

HT-29 [5] = experiment: Cell cycle arrest in human HT-29 cells assessed as accumulation at G2/M phase at 40 nM after 48 hrs by FACS analysis; type: functional
DLD-1 [6] = experiment: Induction of ABCB1 mRNA expression in human DLD1 cells at 1/10 IC50 to IC50 after 96 hrs by RT-PCR analysis; type: functional, cell-based
How it was run: (§3)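 HT29 and DLD-1 cells were seeded at 5 × 10⁵ cells/dish, incubated overnight, then treated for 96 h. Total RNA was isolated, and ABCB1 and ABCG2 mRNA were measured by quantitative RT-PCR. Fold induction is target/PPIA signal relative to the control ratio, from three independent PCR analyses. Statistics: paired two-tailed t test with two-way ANOVA and Bonferroni correction.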

DLD-1 [7] = experiment: Induction of ABCG2 mRNA expression in human DLD1 cells at 1/10 IC50 to IC50 after 96 hrs by RT-PCR analysis; type: functional, cell-based; how it was run: as §3
HT-29 [8] = experiment: Induction of ABCG2 mRNA expression in human HT-29 cells at 1/10 IC50 to IC50 after 96 hrs by RT-PCR analysis; type: functional, cell-based; how it was run: as §3
HT-29 [9] = experiment: Cell cycle arrest in human HT-29 cells assessed as accumulation at G2/M phase at 40 nM after 24 hrs by FACS analysis; type: functional
HeLa [10] = experiment: Cytotoxicity against human HeLa cells after 96 hrs by MTT assay; type: functional, cell-based
How it was run: (§4)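 Parental HeLa cells and a transfected class III β-tubulin-overexpressing variant were seeded at 1 × 10⁴ cells/mL and held overnight at 37 °C, 5% CO₂. Compounds in DMSO were diluted in complete medium over a broad range (final DMSO ≤0.1%) and exposed for 96 h. Read-out was MTT. IC50 is the mean ± standard error of at least four independent assays.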

HeLa [11] = experiment: Cytotoxicity against human HeLa cells expressing class 3 tubulin after 96 hrs by MTT assay; type: functional, cell-based; how it was run: as §4
HT-29 [12] = experiment: Induction of ABCB1 mRNA expression in human HT-29 cells at 1/10 IC50 to IC50 after 96 hrs by RT-PCR analysis; type: functional, cell-based; how it was run: as §3
A2780 ADR = experiment: Effect on ABCB1 level in human A2780AD cells expressing p-gp; type: functional, cell-based
A549 = experiment: Cytotoxicity against human A549 cells after 96 hrs by MTT assay in presence of fumitremorgin-C; type: functional, cell-based; how it was run: as §2
HT-29 [13] = experiment: Induction of microtubule disruption in human HT-29 cells assessed as change […] cell morphology and cytoskeletal organization after 24 hrs by immunostaining; type: cell-based
How it was run: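 HT29 cells on glass coverslips were allowed to adhere for 24 h, then exposed to 5, 50 and 500 nM for 24 h. Cells were fixed in methanol at −20 °C for 30 min and stained with mouse anti-α-tubulin (1:500, 30 min, rt), then TRITC anti-mouse IgG (1:50, 30 min). Images were taken by confocal microscopy and compared with untreated cells.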

Liver = experiment: Metabolic stability of the compound in mouse liver homogenates at 100 uM after 2 hrs; type: ADME, tissue-based; settings: tissue homogenate

COc1ccc(CN[C@H]2CCc3cc(OC)c(OC)c(OC)c3-c3ccc(OC)c(=O)cc32)cc1
IC50 (HT-29 [1]): 51 nM
IC50 (MDA-MB-231): 93 nM
IC50 (DLD-1 [2]): 15.7 nM

COc1cc2c(c(OC)c1OC)-c1ccc(OC)c(=O)cc1[C@@H](NCc1cc(F)cc(F)c1)CC2
IC50 (HT-29 [1]): 52 nM
IC50 (MDA-MB-231): 523 nM
IC50 (DLD-1 [2]): 35.2 nM

COc1cc2c(c(OC)c1OC)-c1ccc(OC)c(=O)cc1[C@@H](NCc1cccc(F)c1)CC2
IC50 (HT-29 [1]): 63.4 nM
IC50 (MDA-MB-231): 89.1 nM
IC50 (DLD-1 [2]): 51.6 nM

CC(=O)O[C@H]1C(=O)[C@@]2(C)[C@H]([C@H](OC(=O)c3ccccc3)[C@]3(O)C[C@H](OC(=O)[C@H](O)[C@@H](NC(=O)c4ccccc4)c4ccccc4)C(C)=C1C3(C)C)[C@]1(OC(C)=O)CO[C@@H]1C[C@@H]2O [PACLITAXEL]
IC50 [3]: 1.1 nM
IC50 [4]: > 1000 nM

COc1cc2c(c(OC)c1OC)-c1ccc(OC)c(=O)cc1[C@@H](NCc1cc(F)c(F)c(F)c1)CC2
IC50 (HT-29 [1]): 64.5 nM
IC50 (MDA-MB-231): 92.2 nM
IC50 (DLD-1 [2]): 36.2 nM

COc1cc2c(c(OC)c1OC)-c1ccc(OC)c(=O)cc1[C@@H](NCc1ccc(F)cc1)CC2
IC50 (DLD-1 [2]): 11.4 nM

COc1cc2c(c(OC)c1OC)-c1ccc(OC)c(=O)cc1[C@@H](NCc1ccc(Br)cc1)CC2
IC50 (DLD-1 [2]): 31.2 nM

COc1cc2c(c(OC)c1OC)-c1ccc(OC)c(=O)cc1[C@@H](NCc1ccc(Cl)cc1)CC2
IC50 (DLD-1 [2]): 32.6 nM

COc1cc2c(c(OC)c1OC)-c1ccc(OC)c(=O)cc1[C@@H](NCc1ccc(I)cc1)CC2
IC50 (DLD-1 [2]): 35.9 nM

COc1cc2c(c(OC)c1OC)-c1ccc(OC)c(=O)cc1[C@@H](NC(C)=O)CC2 [COLCHICINE]
Activity (HT-29 [5]): Active
IC50 [3]: 6.7 nM
IC50 (HT-29 [1]): 69.2 nM
Activity (DLD-1 [6]): inactive
Activity (DLD-1 [7]): inactive
Activity (HT-29 [8]): Active
Activity (HT-29 [9]): Active
IC50 (MDA-MB-231): 37 nM
IC50 (HeLa [10]): 8.2 nM
IC50 (DLD-1 [2]): 15.6 nM
IC50 (HeLa [11]): 9.7 nM
IC50 [4]: 16.8 nM
Activity (HT-29 [12]): Active

COc1cc2c(c(OC)c1OC)-c1ccc(OC)c(=O)cc1[C@@H](NCc1ccc(F)c(F)c1)CC2
Activity (A2780 ADR): inactive
Activity (HT-29 [5]): 91.2%
Activity (A549): Active
IC50 [3]: 18.8 nM
IC50 (HT-29 [1]): 4.3 nM
Activity (DLD-1 [6]): inactive
Activity (HT-29 [13]): Dose-dependent effect
Activity (DLD-1 [7]): inactive
Activity (HT-29 [8]): Active
Activity (HT-29 [9]): 92.5%
IC50 (MDA-MB-231): 16 nM
Stability (Liver): Stable
IC50 (HeLa [10]): 25.3 nM
IC50 (DLD-1 [2]): 1.61 nM
IC50 (HeLa [11]): 14.1 nM
IC50 [4]: 17.2 nM
Activity (HT-29 [12]): Active

COc1cc2c(c(OC)c1OC)-c1ccc(OC)c(=O)cc1[C@@H](NCc1cccc(F)c1F)CC2
IC50 (HT-29 [1]): 7.43 nM
IC50 (MDA-MB-231): 86 nM
IC50 (DLD-1 [2]): 4.67 nM
